H69AR growth 86K: growth inhibitors of human H69AR lung tumor cells; H69AR lung tumor viability, ATP luminescence, 72 h; stronger effect = lower value; viability, % at 10 µM; actives 6% (n = 85,000); AID 598;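 active = viability at or below 40%; inactive = viability above 40%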;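 also: multidrug resistant small cell line overexpressing MRP-1 efflux transporter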
HCT116 PTEN-null: suppresses growth of cells with PTEN deletion. HCT116 PTEN-null viability, CellTiter-Glo, 60 h; stronger effect = lower value. viability, % at 10 µM. actives 1.2% (n = 140,000). AID 827;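 active = viability at or below a set limit, 4 SD under the median of all tested compounds, cut at about 3.7% in these data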;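 also: PTEN knockout HCT116 line with beta catenin targeted HCT116 as companion control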
HUVEC inhibit: inhibitors of human endothelial cell proliferation; HUVEC proliferation, CellTiter-Glo luminescence, 72 h; stronger effect = lower value; viability, % at 10 µM (by protocol); actives 1.1% (n = 86,000);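 active = viability at or below 30%; inactive = viability above 30%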
Lung fibro prol: blocks proliferation of human lung fibroblasts. LL 47 human lung fibroblast viability, ATP luminescence; stronger effect = lower value. viability, % at 10 µM. actives 1.1% (n = 85,000);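 active = viability at or below 50% in the single dose screen; inactive = viability above 50%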;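 also: compound exposure lasted 72 h before the ATP readout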
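Test system: LL 47 human lung fibroblasts / Incubation: 72 h compound exposure at 37 °C after overnight plating / Technique: luminescent ATP detection, CellTiter-Glo / Compound dosing: 0.1% DMSO in all compound wells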
HCT116 bCat-KO: beta-catenin-lacking colon tumor cell growth suppression. HCT116 beta-catenin knockout viability, CellTiter-Glo, 60 h; stronger effect = lower value. viability, % at 10 µM. actives 1.5% (n = 140,000). AID 818;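 active = viability at or under a set limit, the compound median less 4 SD, cut at about 6% in these data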
Each line names hits and unclear results; the compound was inactive in the other large screens. The sample as a whole holds a higher share of hits than the screen did.

O=C1c2cccc3c([N+](=O)[O-])ccc(c23)C(=O)N1c1ccc(Cl)cn1	HCT116 PTEN-null 1.6, HCT116 bCat-KO 1.8 (no result: H69AR growth 86K, HUVEC inhibit, Lung fibro prol)
CN(C)S(=O)(=O)N1CCCN(S(=O)(=O)N(C)C)CC1	none
Cc1onc(-c2c(F)cccc2Cl)c1C(=O)Nc1sc2c(c1C#N)CCC(C(C)(C)C)C2 (centres undefined)	none
COc1ccc(C(=O)Nc2cccc(C)c2)cc1S(=O)(=O)N1CCOCC1	none
COc1cc(/C=C(/C(=O)c2cccs2)c2nc3ccccc3[nH]2)ccc1O	H69AR growth 86K 2.0, HCT116 PTEN-null 2.0, Lung fibro prol 10.8, HCT116 bCat-KO 3.8
CS(=O)(=O)c1nc(-c2ccc(Br)cc2)cc(-c2ccccc2)c1C#N	H69AR growth 86K 1.2, HCT116 PTEN-null 2.1, HUVEC inhibit 20.3, Lung fibro prol 1.9, HCT116 bCat-KO 1.6
CCN1C(=O)c2cccc3c(S(=O)(=O)Nc4ccccn4)ccc1c23	none
Cc1ccccc1C(=O)Nc1ccc(N2CCOCC2)nc1	none (no result: H69AR growth 86K, HUVEC inhibit, Lung fibro prol)
CC1(C)OC(=O)N(c2ccccc2)C12C=Cc1cc(Br)ccc1O2 (centres undefined)	H69AR growth 86K 18
O=C(NCc1ccccc1)c1ccc(N2C(=O)C3CCCCC3C2=O)cc1 (centres undefined)	none (no result: H69AR growth 86K, HUVEC inhibit, Lung fibro prol)
Fc1ccc(-c2cc3nc(-c4ccccc4)cc(N4CCN(CCN5CCOCC5)CC4)n3n2)cc1	H69AR growth 86K 26, HCT116 PTEN-null 1.6, HCT116 bCat-KO 1.7
Cc1ccccc1SCC(=O)OCC(=O)Nc1sccc1C(N)=O	none (no result: H69AR growth 86K, HUVEC inhibit, Lung fibro prol)
COc1ccccc1/C=C/C1(C(=O)NC2CCCC2)CC(=O)N1c1ccc(C)cc1 (centres undefined)	H69AR growth 86K 2.1, Lung fibro prol 48
Cc1cccc2cc(CN(Cc3ccco3)C(c3nnnn3CCc3ccccc3)C(C)C)c(=O)[nH]c12 (centres undefined)	none (no result: Lung fibro prol)
CC(C)c1ccc(/C=C/C(=O)N2CCc3ccccc3C2)cc1	none (no result: H69AR growth 86K, HUVEC inhibit, Lung fibro prol)
COC(=O)[C@@H](NC(=O)Nc1cccc(OC)c1)C(C)C	none
Cc1onc(-c2c(F)cccc2Cl)c1C(=O)Nc1sc2c(c1C(N)=O)CCC2	H69AR growth 86K 16
O=S1(=O)N=C(N(CCO)/N=C/C=C/c2ccccc2)c2ccccc21	none (no result: H69AR growth 86K, HUVEC inhibit, Lung fibro prol)
O=C(c1cccc(S(=O)(=O)N2CCCC2)c1)c1cccc(S(=O)(=O)N2CCCC2)c1	none
N#C/C(=C\c1sc(N2CCOCC2)nc1-c1ccccc1)C(=O)Nc1cccc2ccccc12	HCT116 PTEN-null 2.3, HCT116 bCat-KO 3.9 (no result: H69AR growth 86K, HUVEC inhibit, Lung fibro prol)
Nn1cnc2c(c1=O)C1(CCCCC1)Cc1ccccc1-2	none (no result: H69AR growth 86K, HUVEC inhibit, Lung fibro prol)
Cc1ccc(-c2nn(-c3ccccc3)cc2/C=N/NC(=O)CSc2nnc(C)n2-c2ccccc2)cc1	HCT116 PTEN-null 3.4, HCT116 bCat-KO 3.6 (no result: H69AR growth 86K, HUVEC inhibit, Lung fibro prol)
C=CCNC(=O)C1=NOC(CNC(=O)c2c(-c3ccccc3Cl)noc2C)C1 (centres undefined)	none (no result: H69AR growth 86K, HUVEC inhibit, Lung fibro prol)
CCCN(Cc1cc2cc(OC)ccc2[nH]c1=O)C(=O)c1ccncc1	H69AR growth 86K 25.1
CCCCCCNS(=O)(=O)c1ccc(OC)c(OC)c1	none
COc1ccc(-c2nn(-c3ccccc3)cc2/C=N/NC(=O)c2ccc(Br)o2)cc1	HCT116 bCat-KO 5.0 (no result: H69AR growth 86K, HUVEC inhibit, Lung fibro prol)
Cc1cc(C)n(-c2ccc(C(=O)OCc3ccccc3)cc2)n1	none (no result: H69AR growth 86K, HUVEC inhibit, Lung fibro prol)
COc1ccc(-n2ncc3c(NCCCN4CCOCC4)ncnc32)cc1	none
CCOc1ccccc1C(=O)N(Cc1ccccc1)Cc1cc2cc3c(cc2[nH]c1=O)OCCO3	H69AR growth 86K 9.0, HUVEC inhibit 19.0, Lung fibro prol 25.8 (no result: HCT116 PTEN-null, HCT116 bCat-KO)
CC1CC(C)CN(C(=O)C2CCCN(S(=O)(=O)c3cccc4nonc34)C2)C1 (centres undefined)	none
c1ccc(-c2oc3ncnc(NCCCN4CCOCC4)c3c2-c2ccccc2)cc1	H69AR growth 86K 3.1
Cc1occc1C(=O)Nc1sc2c(c1C(N)=O)CCCCC2	none
C#CCSc1nnc(-c2ccc(OC)cc2)o1	H69AR growth 86K 19
Cn1cc(Cl)c(C(=O)NC2CCCC2)n1	none
CCOC(=O)c1cnc(SCC(=O)Nc2sc(C)c(C)c2C#N)nc1N	HCT116 PTEN-null 3.1, HCT116 bCat-KO 2.8
CCOC(=O)c1[nH]c2cc(OC)c(OC)cc2c1NC(=O)CN(C)C1CCCCC1	none
O=S(=O)(Nc1cc(Sc2cccc3cccnc23)c(O)c2ccccc12)c1ccc(F)cc1	HCT116 PTEN-null 1.4, HCT116 bCat-KO 1.3 (no result: H69AR growth 86K, HUVEC inhibit, Lung fibro prol)
COc1ccc(-c2nn(-c3ccccc3)cc2/C=N/NC(=O)c2ccc3c(c2)OCO3)cc1	none (no result: H69AR growth 86K, HUVEC inhibit, Lung fibro prol)
CCOCCn1c(=NC(=O)c2cc(Cl)sc2Cl)sc2cc(S(N)(=O)=O)ccc21	HCT116 bCat-KO 4.9 (no result: H69AR growth 86K, HUVEC inhibit, Lung fibro prol)
CCc1ccc(-c2nc(CN3CCC(C(=O)NCc4ccc(F)cc4)CC3)c(C)o2)cc1	H69AR growth 86K 3.3, HUVEC inhibit 14
Cc1cc(N2CCN(c3cccc(C(F)(F)F)c3)CC2)n2ncnc2n1	none
COc1cc2cc(C(c3nnnn3C(C)(C)C)N3CCc4ccccc43)c(=O)[nH]c2cc1OC (centres undefined)	none
CN(C)c1ccccc1C(=O)c1ccccc1N(C)C	H69AR growth 86K 14
CCOC(=O)c1cnc(SCc2nc(N)nc(Nc3ccc(C)cc3)n2)nc1N	H69AR growth 86K 35
O=C(Oc1ccc(Cl)c2cccnc12)c1ccco1	H69AR growth 86K 1.3, Lung fibro prol 4.2, HCT116 bCat-KO 5.3
Cc1cc(C)c2c(N)c3ccccc3nc2n1	HCT116 PTEN-null 3.2, HCT116 bCat-KO 2.9 (no result: H69AR growth 86K, HUVEC inhibit, Lung fibro prol)
COc1cccc(-c2nnc3n2N=C(c2cc(OC)ccc2OC)CS3)c1	none (no result: H69AR growth 86K, HUVEC inhibit, Lung fibro prol)
CCCCCCn1c(COc2ccccc2F)nnc1SCC(=O)N1c2ccccc2NC(=O)C1(C)C	H69AR growth 86K 0.8, HCT116 PTEN-null 1.1, HCT116 bCat-KO 1.2
CCCCCCOC(=O)C(C#N)c1nc2ccccc2nc1N1CCN(CC)CC1 (centres undefined)	HUVEC inhibit 4.3
COc1ccc(C2=CC(c3ccc(C)cc3)n3nnnc3N2)cc1 (centres undefined)	none
COC(=O)c1ccccc1NC(=O)c1ccc(-c2cccc(Cl)c2)o1	H69AR growth 86K 12
C/C(=N/N1CCN(c2ccccn2)CC1)c1cccc([N+](=O)[O-])c1	none (no result: H69AR growth 86K, HUVEC inhibit, Lung fibro prol)
CCOc1ccc(CNC(=S)N/N=C/c2cccnc2)cc1	none (no result: H69AR growth 86K, HUVEC inhibit, Lung fibro prol)
COc1cc(-c2cc(OC)c3c(C)oc(C)c3c(=O)c2)ccc1O	H69AR growth 86K 30
Nc1nc(NC(=O)c2ccccc2)nn1-c1ccccc1	none (no result: H69AR growth 86K, HUVEC inhibit, Lung fibro prol)
O=c1[nH][nH]cc1C=Nc1ccccc1O	none (no result: H69AR growth 86K, HUVEC inhibit, Lung fibro prol)
Cc1nc(-c2ccc(O)c(O)c2)cs1	none
CCCC(NS(=O)(=O)c1ccc(Br)cc1)C(=O)O (centres undefined)	none
Cc1ccc(CN=Cc2[nH]c3ccc(Br)c(Cl)c3c2O)cc1	H69AR growth 86K 33
S=C(Nc1ccc(Cl)c(Cl)c1)NC1CCN(Cc2ccccc2)CC1	HCT116 bCat-KO 3.8 (no result: H69AR growth 86K, HUVEC inhibit, Lung fibro prol)
Cc1cccnc1NCc1ccc(O)c2ncccc12	H69AR growth 86K 13.4, HCT116 PTEN-null 2.5, HCT116 bCat-KO 3.9
CC(=O)c1cccc(NC(=O)NC(C)c2ccncc2)c1 (centres undefined)	none
Cc1cc([N+](=O)[O-])ccc1NC(=S)NC(=O)Cc1ccccc1	none
O=C(NCCCn1ccnc1)c1cc2nc(-c3ccc(Br)cc3)cc(C(F)(F)F)n2n1	H69AR growth 86K 4.2
O=C(NCc1ccco1)Nc1ccc(Br)cc1	none
Cn1c(C(=O)N2CCN(c3ccc(Cl)cc3)CC2)cc2c(=O)[nH]c3ccccc3c21	H69AR growth 86K 34

Screens from PubChem BioAssay.
